In paper PMC10582678 (Clinical and Translational Science, 2023):
Entries after “also recorded” stand apart in the source; their conditions may differ.

How the values were obtained:
BTK = BTK (Homo sapiens, UniProt Q06187); assay: BTK receptor occupancy in peripheral blood monocytes; type: in vivo
Method in brief: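 Peripheral blood was sampled from healthy adult Chinese subjects given oral test compound or placebo. In the multiple-dose part, samples were taken at 0, 12, 24 and 168 h after the first dose (day 1) and at 0 and 12 h after the last dose (day 10). In the food-effect part, samples were taken at 0, 12, 24 and 120 h postdose. BTK occupancy was measured by validated ELISA (sensitivity 1.784 ng/mL). Negative placebo values were set to 0.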

[1] = Safety, adverse events, single ascending dose; type: in vivo, human; details: for AEs / Decreased leukocyte count / Decreased neutrophil count / Increased ALT / Increased blood cholesterol / Increased blood triglycerides / Abdominal discomfort / Constipation / Decreased lymphocyte count / Dermatitis allergic / Dyspepsia / Increased AST / Increased blood bilirubin / Increased blood creatinine / Lethargy / Mouth ulceration / Oropharyngeal pain / Sinus arrythmia / Treatment discontinuation due to AEs / Upper respiratory tract infection: n (%)
Method in brief: (§1)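 Safety was monitored by vital signs, clinical laboratory tests, physical examination, 12-lead ECG, AEs and SAEs. AEs were coded with MedDRA 23.1 and graded by CTCAE 5.0. Subjects were discharged 6 days after the last dose, with a follow-up visit 8–14 days after the last dose. The safety set comprised randomized subjects who received active drug or placebo and had post-dose safety data.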

[2] = Safety, adverse events, whole study; type: in vivo, human
Method in brief: as §1

[3] = 27 subjects who received SAD 100 to 800 mg
[4] = among 57 subjects who received SN1011

Chain of BTK (Q06187 whole entry): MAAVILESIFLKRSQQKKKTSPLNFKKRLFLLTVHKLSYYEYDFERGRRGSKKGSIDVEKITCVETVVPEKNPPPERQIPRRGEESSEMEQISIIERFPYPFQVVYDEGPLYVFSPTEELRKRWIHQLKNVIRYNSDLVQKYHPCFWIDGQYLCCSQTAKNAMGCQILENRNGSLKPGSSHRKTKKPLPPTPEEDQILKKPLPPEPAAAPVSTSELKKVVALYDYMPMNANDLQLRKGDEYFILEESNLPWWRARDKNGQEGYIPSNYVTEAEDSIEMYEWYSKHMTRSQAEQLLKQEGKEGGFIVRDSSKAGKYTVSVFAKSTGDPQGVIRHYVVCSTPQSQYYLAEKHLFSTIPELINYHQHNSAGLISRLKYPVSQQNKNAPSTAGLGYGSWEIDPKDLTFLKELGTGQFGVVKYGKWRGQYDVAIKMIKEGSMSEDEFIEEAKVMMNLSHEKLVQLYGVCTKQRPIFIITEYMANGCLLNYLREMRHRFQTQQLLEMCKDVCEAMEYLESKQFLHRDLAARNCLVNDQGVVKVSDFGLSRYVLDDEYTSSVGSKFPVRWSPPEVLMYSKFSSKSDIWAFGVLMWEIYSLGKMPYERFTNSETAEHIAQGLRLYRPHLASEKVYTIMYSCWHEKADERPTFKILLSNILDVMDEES

N#CN1C[C@H](n2nc(-c3ccc(Oc4ccc(Cl)cn4)cc3)c(C(N)=O)c2N)CCC12CC2 [SN1011, 5-amino-3-(4-((5-chloro-2-pyridinyl)oxy)phenyl)-1-((6R)-4-cyano-4-azaspiro[2.5]octan-6-yl)-1H-pyrazole-4-carboxamide]
BTK receptor occupancy (BTK; MAD groups, 10 days of continuous q.d. administration of 400 and 600 mg): above 80% | BTK receptor occupancy (BTK; over 24 h after single administration of 600 mg, fasted and fed states): above 83% | blood triglycerides increased [1, 3]: 18.5% | neutrophil count decreased [1, 3]: 14.8% | number of AEs [1, 3]: 13 | subjects who experienced AEs [1, 3]: 33.3% | white blood cell count decreased [1, 3]: 7.4% | AEs ([1]; SAD 100 mg, any grade): 0 | Decreased leukocyte count ([1]; SAD 100 mg, any grade): 0 | Decreased neutrophil count ([1]; SAD 100 mg, any grade): 0 | Increased ALT ([1]; SAD 100 mg, any grade): 0 | Increased blood cholesterol ([1]; SAD 100 mg, any grade): 0 | Increased blood triglycerides ([1]; SAD 100 mg, any grade): 0 | Abdominal discomfort ([1]; SAD 100 mg): 0 | Constipation ([1]; SAD 100 mg): 0 | Decreased lymphocyte count ([1]; SAD 100 mg): 0 | Dermatitis allergic ([1]; SAD 100 mg): 0 | Dyspepsia ([1]; SAD 100 mg): 0 | Increased AST ([1]; SAD 100 mg): 0 | Increased blood bilirubin ([1]; SAD 100 mg): 0 | Increased blood creatinine ([1]; SAD 100 mg): 0 | Lethargy ([1]; SAD 100 mg): 0 | Mouth ulceration ([1]; SAD 100 mg): 0 | Oropharyngeal pain ([1]; SAD 100 mg): 0 | Sinus arrythmia ([1]; SAD 100 mg): 0 | Treatment discontinuation due to AEs ([1]; SAD 100 mg): 0 | Upper respiratory tract infection ([1]; SAD 100 mg): 0 | AEs ([1]; SAD 200 mg, any grade): 2 (33.3) | Decreased leukocyte count ([1]; SAD 200 mg, any grade): 0 | Decreased neutrophil count ([1]; SAD 200 mg, any grade): 0 | Increased ALT ([1]; SAD 200 mg, any grade): 1 (16.7) | Increased blood cholesterol ([1]; SAD 200 mg, any grade): 1 (16.7) | Increased blood triglycerides ([1]; SAD 200 mg, any grade): 2 (33.3) | Abdominal discomfort ([1]; SAD 200 mg): 0 | Constipation ([1]; SAD 200 mg): 0 | Decreased lymphocyte count ([1]; SAD 200 mg): 0 | Dermatitis allergic ([1]; SAD 200 mg): 0 | Dyspepsia ([1]; SAD 200 mg): 0 | Increased AST ([1]; SAD 200 mg): 0 | Increased blood bilirubin ([1]; SAD 200 mg): 0 | Increased blood creatinine ([1]; SAD 200 mg): 0 | Lethargy ([1]; SAD 200 mg): 0 | Mouth ulceration ([1]; SAD 200 mg): 0 | Oropharyngeal pain ([1]; SAD 200 mg): 0 | Sinus arrythmia ([1]; SAD 200 mg): 0 | Treatment discontinuation due to AEs ([1]; SAD 200 mg): 0 | Upper respiratory tract infection ([1]; SAD 200 mg): 0 | AEs ([1]; SAD 400 mg, any grade): 2 (33.3) | Decreased leukocyte count ([1]; SAD 400 mg, any grade): 0 | Decreased neutrophil count ([1]; SAD 400 mg, any grade): 0 | Increased ALT ([1]; SAD 400 mg, any grade): 0 | Increased blood cholesterol ([1]; SAD 400 mg, any grade): 0 | Increased blood triglycerides ([1]; SAD 400 mg, any grade): 2 (33.3) | Abdominal discomfort ([1]; SAD 400 mg): 0 | Constipation ([1]; SAD 400 mg): 0 | Decreased lymphocyte count ([1]; SAD 400 mg): 0 | Dermatitis allergic ([1]; SAD 400 mg): 0 | Dyspepsia ([1]; SAD 400 mg): 0 | Increased AST ([1]; SAD 400 mg): 0 | Increased blood bilirubin ([1]; SAD 400 mg): 0 | Increased blood creatinine ([1]; SAD 400 mg): 0 | Lethargy ([1]; SAD 400 mg): 0 | Mouth ulceration ([1]; SAD 400 mg): 0 | Oropharyngeal pain ([1]; SAD 400 mg): 0 | Sinus arrythmia ([1]; SAD 400 mg): 0 | Treatment discontinuation due to AEs ([1]; SAD 400 mg): 0 | Upper respiratory tract infection ([1]; SAD 400 mg): 0 | AEs ([1]; SAD 600 mg, any grade): 3 (50.0) | Decreased leukocyte count ([1]; SAD 600 mg, any grade): 1 (16.7) | Decreased neutrophil count ([1]; SAD 600 mg, any grade): 3 (50.0) | Increased ALT ([1]; SAD 600 mg, any grade): 0 | Increased blood cholesterol ([1]; SAD 600 mg, any grade): 0 | Increased blood triglycerides ([1]; SAD 600 mg, any grade): 0 | Abdominal discomfort ([1]; SAD 600 mg): 0 | Constipation ([1]; SAD 600 mg): 0 | Decreased lymphocyte count ([1]; SAD 600 mg): 0 | Dermatitis allergic ([1]; SAD 600 mg): 0 | Dyspepsia ([1]; SAD 600 mg): 0 | Increased AST ([1]; SAD 600 mg): 0 | Increased blood bilirubin ([1]; SAD 600 mg): 0 | Increased blood creatinine ([1]; SAD 600 mg): 0 | Lethargy ([1]; SAD 600 mg): 0 | Mouth ulceration ([1]; SAD 600 mg): 0 | Oropharyngeal pain ([1]; SAD 600 mg): 0 | Sinus arrythmia ([1]; SAD 600 mg): 0 | Treatment discontinuation due to AEs ([1]; SAD 600 mg): 0 | Upper respiratory tract infection ([1]; SAD 600 mg): 0 | AEs ([1]; SAD 800 mg, any grade): 2 (33.3) | Decreased leukocyte count ([1]; SAD 800 mg, any grade): 1 (16.7) | Decreased neutrophil count ([1]; SAD 800 mg, any grade): 1 (16.7) | Increased ALT ([1]; SAD 800 mg, any grade): 0 | Increased blood cholesterol ([1]; SAD 800 mg, any grade): 0 | Increased blood triglycerides ([1]; SAD 800 mg, any grade): 1 (16.7) | Abdominal discomfort ([1]; SAD 800 mg): 0 | Constipation ([1]; SAD 800 mg): 0 | Decreased lymphocyte count ([1]; SAD 800 mg): 0 | Dermatitis allergic ([1]; SAD 800 mg): 0 | Dyspepsia ([1]; SAD 800 mg): 0 | Increased AST ([1]; SAD 800 mg): 0 | Increased blood bilirubin ([1]; SAD 800 mg): 0 | Increased blood creatinine ([1]; SAD 800 mg): 0 | Lethargy ([1]; SAD 800 mg): 0 | Mouth ulceration ([1]; SAD 800 mg): 0 | Oropharyngeal pain ([1]; SAD 800 mg): 0 | Sinus arrythmia ([1]; SAD 800 mg): 0 | Treatment discontinuation due to AEs ([1]; SAD 800 mg): 0 | Upper respiratory tract infection ([1]; SAD 800 mg): 0 | Abdominal discomfort ([1]; SAD All SN1011, N = 27): 0 | Constipation ([1]; SAD All SN1011, N = 27): 0 | Decreased leukocyte count ([1]; SAD All SN1011, N = 27): 2 (7.4) | Decreased lymphocyte count ([1]; SAD All SN1011, N = 27): 0 | Decreased neutrophil count ([1]; SAD All SN1011, N = 27): 4 (14.8) | Dermatitis allergic ([1]; SAD All SN1011, N = 27): 0 | Dyspepsia ([1]; SAD All SN1011, N = 27): 0 | Increased ALT ([1]; SAD All SN1011, N = 27): 1 (3.7) | Increased AST ([1]; SAD All SN1011, N = 27): 0 | Increased blood bilirubin ([1]; SAD All SN1011, N = 27): 0 | Increased blood cholesterol ([1]; SAD All SN1011, N = 27): 1 (3.7) | Increased blood creatinine ([1]; SAD All SN1011, N = 27): 0 | Increased blood triglycerides ([1]; SAD All SN1011, N = 27): 5 (18.5) | Lethargy ([1]; SAD All SN1011, N = 27): 0 | Mouth ulceration ([1]; SAD All SN1011, N = 27): 0 | Oropharyngeal pain ([1]; SAD All SN1011, N = 27): 0 | Sinus arrythmia ([1]; SAD All SN1011, N = 27): 0 | Treatment discontinuation due to AEs ([1]; SAD All SN1011, N = 27): 0 | Upper respiratory tract infection ([1]; SAD All SN1011, N = 27): 0 | serious adverse events ([2]; all parts of the study): No serious adverse events; also recorded: no SAEs were reported | subjects who experienced AEs [2, 4]: 28 | total number of AEs [2, 4]: 55
